Results from different studies.
Each line is one published result; the experiments were not run side by side.
Target: Serine/threonine-protein kinase tousled-like 1 (TLK1, Homo sapiens, UniProt Q9UKI8)
Sequence (Q9UKI8 1-766, as in one of the studies): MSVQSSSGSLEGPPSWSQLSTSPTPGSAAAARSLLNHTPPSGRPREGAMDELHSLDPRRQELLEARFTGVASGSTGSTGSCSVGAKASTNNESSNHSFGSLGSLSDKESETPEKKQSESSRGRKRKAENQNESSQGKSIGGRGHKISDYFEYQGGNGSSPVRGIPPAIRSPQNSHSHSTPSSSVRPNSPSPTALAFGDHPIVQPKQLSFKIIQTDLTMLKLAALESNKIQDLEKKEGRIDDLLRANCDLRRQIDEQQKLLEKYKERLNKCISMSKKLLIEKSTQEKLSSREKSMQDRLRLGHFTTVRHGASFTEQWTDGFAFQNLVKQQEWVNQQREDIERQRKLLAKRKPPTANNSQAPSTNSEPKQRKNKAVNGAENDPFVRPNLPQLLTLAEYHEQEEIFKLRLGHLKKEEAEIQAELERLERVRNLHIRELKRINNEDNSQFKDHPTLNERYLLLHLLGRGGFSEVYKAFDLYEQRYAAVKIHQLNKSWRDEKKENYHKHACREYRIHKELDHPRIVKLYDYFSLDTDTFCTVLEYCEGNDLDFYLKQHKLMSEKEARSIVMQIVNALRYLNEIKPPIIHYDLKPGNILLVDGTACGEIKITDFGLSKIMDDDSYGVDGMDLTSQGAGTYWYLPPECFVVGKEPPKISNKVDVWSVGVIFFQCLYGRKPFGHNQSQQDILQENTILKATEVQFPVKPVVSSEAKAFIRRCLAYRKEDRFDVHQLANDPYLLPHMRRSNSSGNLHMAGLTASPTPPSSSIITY

COc1cc(Cl)c(C(=O)N[C@@H](CN[C@H]2CC[C@@H](N)CC2)Cc2ccc(C#N)cc2)cc1-c1ccc(CN[C@H](C)c2ccc(C)cc2)o1 — remaining activity (enzyme activity; inhibitor; 1 µM): 94%
Cc1cc(NC(=O)c2cccc3cc(-c4cccc5[nH]nc(N)c45)ccc23)ccc1F — activity vs control (enzyme activity; inhibitor; 0.1 µM): 88%
CC(C)(C)c1nc(-c2cccc(NS(=O)(=O)c3c(F)cccc3F)c2F)c(-c2ccnc(N)n2)s1 — remaining activity (enzyme activity; inhibitor; radiometric; 1 µM): 108%
COc1cc(/C=C/C(=O)CC(=O)/C=C/c2ccc(O)c(OC)c2)ccc1O — activity vs control (enzyme activity; inhibitor; 1 µM): 128%
Cc1sc(C(=O)NC2COC2)cc1-n1cc(NC(=O)Nc2c(F)cccc2Cl)cn1 — remaining activity (enzyme activity; inhibitor; 10 µM): 105%
Cc1ccc(C(=O)NCc2ccsc2)cc1C#Cc1cn(C(C)C)c2ncnc(N)c12 — activity vs control (enzyme activity; inhibitor; 1 µM): 80%
CN1CC(Oc2cnc(C#N)cc2-c2ccn3nc(NC(=O)C4CC4)cc3c2)C1 — inhibition (enzyme activity; inhibitor; 1 µM): -13%
Cc1cnc(NC2CCOCC2)nc1-n1cnc(C(=O)NC(CN)c2cc(F)cc(Cl)c2)c1 (stereo not shown) — remaining activity (enzyme activity; inhibitor; radiometric; 1 µM): 99%
Nc1ncnc2occ(-c3ccc(NC(=O)Nc4cc(C(F)(F)F)ccc4F)cc3)c12 — remaining signal (cell-free assay; inhibitor; 20 µM): 39%
O=C(Nc1cnn(-c2csc(C(=O)NC3COC3)c2)c1)Nc1c(F)cccc1Cl — remaining activity (enzyme activity; inhibitor; 5 µM): 53.4%
COc1ccc2c(O[C@@H]3C[C@H]4C(=O)N[C@]5(C(=O)O)CC5/C=C\CCCCC[C@H](NC(=O)OC5CCCC5)C(=O)N4C3)cc(-c3csc(NC(=O)C(C)C)n3)nc2c1C (stereo partly shown) — remaining binding (cell-free assay; competition with immobilised ligand; 1 µM): 100%
CC(C)(O)[C@H]1CC[C@H](Nc2ccc3ncc(-c4cccc(C(F)(F)F)c4)n3n2)CC1 — remaining activity (enzyme activity; inhibitor; 1 µM): 94.2%
Cc1ccc(C(=O)Nc2ccc(CN3CCN(C)CC3)c(C(F)(F)F)c2)cc1C#Cc1cnc2cccnn12 — remaining activity (enzyme activity; inhibitor; 23.5 nM): 100%
C[C@@H](c1cccc(C#N)c1)n1cc(Cl)cc(C(N)=O)c1=N — remaining binding (cell-free assay; competition with immobilised ligand; 1 µM): 100%
COc1cc(Nc2cnc(C#N)c(O[C@H](C)CN(C)C)n2)ncc1-c1cnn(C)c1 — remaining activity (enzyme activity; inhibitor; radiometric; 10 µM): 93%
O=C(N1CCS(=O)(=O)CC1)N1C[C@H](c2ccc(OC(F)(F)F)cc2)C[C@H](c2nc(C3CC3)no2)C1 — remaining binding (cell-free assay; competition with immobilised ligand; 1 µM): 94%
CC(C)(C)c1nc2c(s1)c1nc(N)ncc1c1ccc(NS(=O)(=O)c3c(F)cccc3F)c(F)c12 — remaining activity (enzyme activity; inhibitor; radiometric; 1 µM): 92%
C[C@H](c1ccnc(Nc2nc3ccc(-c4cc(N(C)C)ncn4)cc3[nH]2)c1)N1CCN(C(=O)CC(F)(F)F)CC1 — remaining binding (cell-free assay; competition with immobilised ligand; 0.1 µM): 76%
Cc1ccc(NC(=O)c2ccc(C)c(C(F)(F)F)c2)cc1C#Cc1nn(C2CCC(O)CC2)c2ncnc(N)c12 (stereo not shown) — remaining signal (cell-free assay; 10 µM): 95%
